From PubChem BioAssay
Shown are actives, neighbours in structure and some others; about 3.2% of the full set was active somewhere.
AF4-AF9 inh: MLL-AF4/AF9 protein interaction inhibition; inhibition, % at 10 µM; 0.47% of 350,000 active; AID 651704; P42568; AlphaScreen, biotin-AF4 peptide binding to FLAG-AF9;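 active = every replicate reaching a set inhibition limit, whatever the replicate mean, cut at about 25% in these data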;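 note: 0% = plate neutral control median and 100% = total signal loss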
S100A4 MyoIIA: S100A4-myosin IIA interaction inhibition; P26447; S100A4/TAMRA-MyoIIA peptide fluorescence polarization; inhibition, % at 10.7 µM; 0.14% of 360,000 active; AID 652163;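 active = mean inhibition of at least 70% across replicates, with every replicate also reaching that level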
Target sequence (P26447 whole entry, looked up): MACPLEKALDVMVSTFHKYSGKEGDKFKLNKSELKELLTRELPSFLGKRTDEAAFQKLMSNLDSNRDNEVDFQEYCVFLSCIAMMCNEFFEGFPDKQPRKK
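Material: S100A4 monomer protein | Medium: HEPES pH 7.2 with CaCl2, KCl, NaCl, DTT, Triton | Reagent: Labelled myosin peptide probe, 5 nM | Doses: One dose per compound | Times: 5 min incubation before reading | Benchmarks: Neutral control DMSO, positive control TFP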
PfHsp90 yeast 2: inhibits growth of yeast expressing Plasmodium falciparum Hsp90 | inhibition, % at 9.4 µM | S. cerevisiae expressing PfHsp90, BacTiter-Glo ATP, 48 h; yeast lacking PDR1 and PDR3 efflux regulators | 0.32% of 310,000 active | AID 504621;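 active = every replicate shows inhibition above about 80%, whatever the replicate mean, limit read from the data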;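 note: 0% = DMSO neutral controls and 100% = 20 µM radicicol positive controls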
Cneo AK release: Cryptococcus neoformans lysis via adenylate kinase release. AID 651654. 0.2% of 360,000 active. C. neoformans lysis, adenylate kinase release luminescence, 4 h; normalised: neutral wells 0, clomiphene wells 100. lysis activity, % at 15 µM;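 active = mean lysis activity across replicates of at least 80%, whatever share of replicates individually reach that level; inactive = mean lysis activity below 80%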
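Material: C. neoformans cells; Schedule: 4 h static compound exposure, 37 °C, read 1 h post-reagent; Measured by: adenylate kinase release luminescence; Read-out: signal increase indicating cell lysis; Controls: Clomiphene as positive lysis control.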
DENV2 CPE: protects cells from dengue virus 2 cytopathic effect; DENV2-infected cells, cytopathic effect rescue, plate reader; CPE inhibition, % at 9.99 µM; 1.7% of 350,000 active; in the data active = CPE inhibition above about 20%, passing the limit was not always enough; tested in BHK-21 cells;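 note: 0% = median of neutral control wells and 100% = median of positive control wells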
rRNA inh HTS: inhibitors of bacterial rRNA selective over humanized ribosomes; 1.6% of 350,000 active; E. coli WT GFP vs humanized-ribosome RFP mutants, fluorescence, 24 h; hits give low values; DMSO median 0, no signal -100; GFP signal change (wild-type ribosome), % (concentration not given with the values); AID 720706;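 active = significant combined selectivity score with lowered wild-type GFP, culture density cut under 30%, mutant RFP and density less affected; inactive = any of these conditions unmet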
* = called active by the depositor; ? = inconclusive; / = not tested or not shown.

SMILES	AF4-AF9 inh	S100A4 MyoIIA	PfHsp90 yeast 2	Cneo AK release	DENV2 CPE	rRNA inh HTS
CSc1nc(C)c(CCOCc2ccc(F)cc2)c(=O)[nH]1	-1	7	-15	/	2	-22*
C=CC(=O)Nc1cccc(N(C)c2ccnc(Nc3ccc(N4CCN(C)CC4)cc3)n2)c1	/	/	3	-4	/	/
COc1cccc(NC(=O)Nc2ccc3c(c2)C(=O)N(C)C[C@@H](OC)[C@@H](C)CN(C)[C@H](C)CO3)c1	0	1	/	-4	26*	-2
C[C@@H]1CCCCO[C@@H](CN(C)CC2CCCCC2)[C@@H](C)CN([C@@H](C)CO)C(=O)c2cc(NC(=O)C3CCCCC3)ccc2O1	12	7	/	0	4	3
C[C@@H]1COCn2nncc2CCCC(=O)N1	/	/	/	/	/	0
CCNC(=O)C[C@H]1CC[C@@H]2[C@H](COC[C@@H](O)CN2Cc2ccc(Cl)c(Cl)c2)O1	0	0	/	-4	-4	-4
C[C@@H]1CN([C@@H](C)CO)C(=O)c2cccc(NC(=O)Nc3ccc4c(c3)OCO4)c2O[C@H]1CN(C)C(=O)Nc1ccccc1	/	/	/	-2	-2	-2
Cc1ccc2nc(-c3cccc(Br)c3)c(Cc3ccsc3)n2c1	2	4	/	/	24*	5
CC(C)C#Cc1cnc2c(c1)C(=O)N([C@@H](C)CO)C[C@H](C)[C@@H](CN(C)C(=O)Nc1ccc(F)cc1)O2	-15	-3	/	-2	0	-1
C[C@H](CO)N1C[C@H](C)[C@@H](CN(C)C)Oc2cc(Br)ccc2S1(=O)=O	-2	2	/	11	5	6
COc1ccc(NC(=O)N(C)C[C@H]2Oc3ncc(C#CC(C)C)cc3C(=O)N([C@@H](C)CO)C[C@H]2C)cc1	-1	2	/	3	39*	4
O=C(O)c1cc(O)c2c(c1)C(=O)c1cccc(O)c1C2=O	-16	1	-7	1	79*	/
C[C@@H]1CN([C@@H](C)CO)C(=O)c2cc(NS(=O)(=O)c3ccc(Cl)cc3)ccc2O[C@@H]1CN(C)C(=O)Nc1ccc(C(F)(F)F)cc1	/	/	/	/	/	2
Cc1ccc(C2(C)NC(=O)N(CCOc3ccccc3)C2=O)cc1 (configuration not stated)	/	2	-13	7	/	-33*
C[C@H](CO)N1C[C@H](C)[C@H](CN(C)CC2CC2)Oc2c(cccc2N(C)C)C1=O	-3	2	/	3	44*	-1
CCCNC(=O)N1CC2(C1)[C@H](c1ccccc1)[C@H](CO)N2CC1CCOCC1	-2	-6	/	/	6	6
C[C@@H]1CCCCO[C@@H](CN(C)CC2CCCCC2)[C@H](C)CN([C@@H](C)CO)C(=O)c2cc(NC(=O)Nc3ccc(F)cc3)ccc2O1	-3	-1	/	2	29*	-1
CO[C@H]1CN(C)C(=O)c2ccc(NC(C)=O)cc2OC[C@H](C)N(Cc2cccnc2)C[C@@H]1C	/	/	/	/	/	1
COc1ccc(NC(=O)COC(=O)CCCOc2ccc(Cl)cc2Cl)cc1Cl	-2	-5	-11	/	0	-22*
CO[C@H]1CN(C)C(=O)c2cc(C#N)ccc2OC[C@H]2O[C@@H](CC[C@H]2OC)CCN(C)C(=O)[C@@H]1C	-9	2	/	-5	1	3
CN(C)CCN(C(=O)c1ccc2c(c1)CCCC2)c1nc2cc3c(cc2s1)OCCO3	37*	0	17	39	?	1
O=C(NCc1cccc(C(F)(F)F)c1)C1CC(c2ccccc2[N+](=O)[O-])=NO1 (configuration not stated)	-19	3	-15	-1	10	-33*
CCC(CC)C(=O)NCCc1cc2ccc(C)cc2[nH]c1=O	-5	-2	-6	-1	3	-14*
Cc1noc(C)c1S(=O)(=O)N(C)C[C@H]1OCCCC[C@@H](C)Oc2ccc(NC(=O)NC(C)C)cc2C(=O)N([C@@H](C)CO)C[C@@H]1C	-1	-1	/	-3	-5	2
C=CC1C2C(C)=CC(C3C(=O)N(C)C(=O)C32)N1Cc1ccc(OC)cc1 (configuration not stated)	-1	3	/	-2	7	/
C[C@H]1CCCCO[C@H](CN(C)C(=O)Nc2cccc3ccccc23)[C@@H](C)CN([C@@H](C)CO)C(=O)c2cc(NC(=O)Nc3ccccc3)ccc2O1	/	/	/	1	5	2
